# According to ChEMBL document CHEMBL4689842, “EUbOPEN Chemogenomics Library wave 1” (2021):
# Test system: Fibroblast
# Assay: Multiplex assay against human fibroblast
# Type: toxicity, cell-based
# Summary of the method: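 Per cents of healthy-nucleus cells form the tubulin, mitochondrial-mass and membrane-permeability phenotype values. Live cells were stained at seeding with Hoechst33342, BioTracker Green Microtubule Cytoskeleton Dye, MitoTracker Red and Annexin V Alexa Fluor 680. After compound addition they were imaged on a CQ1 microscope at 37°C and 5% CO2, and CellPathfinder machine-learning gating split them into Hoechst high-intensity objects or normal cells, normal cells into healthy, pyknosed or fragmented nuclei, and pyknosed cells into mitotic or apoptotic.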
# [1] = 12 h, 1 µM, compound concentration 1 uM, replicate 1
# [2] = 12 h, 1 µM, compound concentration 1 uM, replicate 2
# [3] = 12 h, 10 µM, compound concentration 10 uM, replicate 1
# [4] = 12 h, 10 µM, compound concentration 10 uM, replicate 2
# [5] = 24 h, 1 µM, compound concentration 1 uM, replicate 1
# [6] = 24 h, 1 µM, compound concentration 1 uM, replicate 2
# [7] = 24 h, 10 µM, compound concentration 10 uM, replicate 1
# [8] = 24 h, 10 µM, compound concentration 10 uM, replicate 2
# [9] = 48 h, 1 µM, compound concentration 1 uM, replicate 1
# [10] = 48 h, 1 µM, compound concentration 1 uM, replicate 2
# [11] = 48 h, 10 µM, compound concentration 10 uM, replicate 1
# [12] = 48 h, 10 µM, compound concentration 10 uM, replicate 2
smiles,measurement,setting,value
COc1ncc(-c2ccc3nccc(-c4ccnnc4)c3c2)cc1NS(=O)(=O)c1ccc(F)cc1F [OMIPALISIB],Population Apoptotic (%),[1],57%
same,Population Fragmented Nuclei (%),[1],21%
same,Population Healthy Nuclei (%),[1],49%
same,Population Hoechst High Intensity Objects (%),[1],12%
same,Population Membrane Permeable-Phenotype (%),[1],28%
same,Population Mitochondria Different-Phenotype (%),[1],2%
same,Population Mitotic Cells (%),[1],42%
same,Population Normal (%),[1],87%
same,Population Pyknosed Nuclei (%),[1],29%
same,Population Tubulin-Different-Phenotype (%),[1],51%
same,Total Cell Count,[1],81
same,Population Apoptotic (%),[2],50%
same,Population Fragmented Nuclei (%),[2],46%
same,Population Healthy Nuclei (%),[2],42%
same,Population Hoechst High Intensity Objects (%),[2],7%
same,Population Membrane Permeable-Phenotype (%),[2],16%
same,Population Mitochondria Different-Phenotype (%),[2],16%
same,Population Mitotic Cells (%),[2],50%
same,Population Normal (%),[2],92%
same,Population Pyknosed Nuclei (%),[2],11%
same,Population Tubulin-Different-Phenotype (%),[2],23%
same,Total Cell Count,[2],51
same,Population Apoptotic (%),[3],78%
same,Population Fragmented Nuclei (%),[3],20%
same,Population Healthy Nuclei (%),[3],38%
same,Population Hoechst High Intensity Objects (%),[3],18%
same,Population Membrane Permeable-Phenotype (%),[3],30%
same,Population Mitochondria Different-Phenotype (%),[3],6%
same,Population Mitotic Cells (%),[3],21%
same,Population Normal (%),[3],81%
same,Population Pyknosed Nuclei (%),[3],41%
same,Population Tubulin-Different-Phenotype (%),[3],73%
same,Total Cell Count,[3],96
same,Population Apoptotic (%),[4],65%
same,Population Fragmented Nuclei (%),[4],33%
same,Population Healthy Nuclei (%),[4],27%
same,Population Hoechst High Intensity Objects (%),[4],7%
same,Population Membrane Permeable-Phenotype (%),[4],11%
same,Population Mitochondria Different-Phenotype (%),[4],16%
same,Population Mitotic Cells (%),[4],34%
same,Population Normal (%),[4],92%
same,Population Pyknosed Nuclei (%),[4],39%
same,Population Tubulin-Different-Phenotype (%),[4],22%
same,Total Cell Count,[4],77
same,Population Apoptotic (%),[5],58%
same,Population Fragmented Nuclei (%),[5],30%
same,Population Healthy Nuclei (%),[5],53%
same,Population Hoechst High Intensity Objects (%),[5],10%
same,Population Membrane Permeable-Phenotype (%),[5],32%
same,Population Mitochondria Different-Phenotype (%),[5],2%
same,Population Mitotic Cells (%),[5],41%
same,Population Normal (%),[5],89%
same,Population Tubulin-Different-Phenotype (%),[5],42%
same,Total Cell Count,[5],84
same,Population Apoptotic (%),[6],33%
same,Population Fragmented Nuclei (%),[6],43%
same,Population Healthy Nuclei (%),[6],40%
same,Population Hoechst High Intensity Objects (%),[6],11%
same,Population Membrane Permeable-Phenotype (%),[6],24%
same,Population Mitochondria Different-Phenotype (%),[6],17%
same,Population Mitotic Cells (%),[6],66%
same,Population Normal (%),[6],88%
same,Population Pyknosed Nuclei (%),[6],16%
same,Population Tubulin-Different-Phenotype (%),[6],37%
same,Total Cell Count,[6],50
same,Population Apoptotic (%),[7],66%
same,Population Fragmented Nuclei (%),[7],25%
same,Population Healthy Nuclei (%),[7],49%
same,Population Hoechst High Intensity Objects (%),[7],20%
same,Population Membrane Permeable-Phenotype (%),[7],31%
same,Population Mitochondria Different-Phenotype (%),[7],11%
same,Population Mitotic Cells (%),[7],33%
same,Population Normal (%),[7],79%
same,Population Pyknosed Nuclei (%),[7],25%
same,Population Tubulin-Different-Phenotype (%),[7],80%
same,Total Cell Count,[7],89
same,Population Apoptotic (%),[8],80%
same,Population Fragmented Nuclei (%),[8],27%
same,Population Healthy Nuclei (%),[8],22%
same,Population Hoechst High Intensity Objects (%),[8],11%
same,Population Membrane Permeable-Phenotype (%),[8],35%
same,Population Mitochondria Different-Phenotype (%),[8],28%
same,Population Mitotic Cells (%),[8],20%
same,Population Normal (%),[8],88%
same,Population Pyknosed Nuclei (%),[8],49%
same,Population Tubulin-Different-Phenotype (%),[8],42%
same,Total Cell Count,[8],81
same,Population Apoptotic (%),[9],42%
same,Population Fragmented Nuclei (%),[9],40%
same,Population Healthy Nuclei (%),[9],48%
same,Population Hoechst High Intensity Objects (%),[9],16%
same,Population Membrane Permeable-Phenotype (%),[9],21%
same,Population Mitochondria Different-Phenotype (%),[9],12%
same,Population Mitotic Cells (%),[9],57%
same,Population Normal (%),[9],83%
same,Population Pyknosed Nuclei (%),[9],10%
same,Population Tubulin-Different-Phenotype (%),[9],37%
same,Total Cell Count,[9],79
same,Population Apoptotic (%),[10],0%
same,Population Fragmented Nuclei (%),[10],47%
same,Population Healthy Nuclei (%),[10],52%
same,Population Hoechst High Intensity Objects (%),[10],13%
same,Population Membrane Permeable-Phenotype (%),[10],35%
same,Population Mitochondria Different-Phenotype (%),[10],3%
same,Population Mitotic Cells (%),[10],0%
same,Population Normal (%),[10],86%
same,Population Pyknosed Nuclei (%),[10],0%
same,Population Tubulin-Different-Phenotype (%),[10],53%
same,Total Cell Count,[10],61
same,Population Apoptotic (%),[11],63%
same,Population Fragmented Nuclei (%),[11],34%
same,Population Healthy Nuclei (%),[11],50%
same,Population Hoechst High Intensity Objects (%),[11],17%
same,Population Membrane Permeable-Phenotype (%),[11],31%
same,Population Mitochondria Different-Phenotype (%),[11],14%
same,Population Mitotic Cells (%),[11],36%
same,Population Normal (%),[11],82%
same,Population Pyknosed Nuclei (%),[11],15%
same,Population Tubulin-Different-Phenotype (%),[11],82%
same,Total Cell Count,[11],85
same,Population Apoptotic (%),[12],0%
same,Population Fragmented Nuclei (%),[12],33%
same,Population Healthy Nuclei (%),[12],65%
same,Population Hoechst High Intensity Objects (%),[12],12%
same,Population Membrane Permeable-Phenotype (%),[12],20%
same,Population Mitochondria Different-Phenotype (%),[12],8%
same,Population Mitotic Cells (%),[12],100%
same,Population Normal (%),[12],87%
same,Population Pyknosed Nuclei (%),[12],1%
same,Population Tubulin-Different-Phenotype (%),[12],93%
same,Total Cell Count,[12],86
